# Compounds with a hit are over-represented: about 3.1% of the library has one in this group of screens.
# T cruzi inh: inhibitors of intracellular T. cruzi growth, primary screen, luminescence, NIH3T3 host cells. T. cruzi beta-gal in NIH3T3, 90 h. 300,000 tested, 1.4% active. inhibition, % (concentration not given with the values);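 active means mean inhibition across valid replicates above about 55%, limit read from the data; inconclusive means mean below that limit but half or more replicates reach it; inactive means mean below it, under half of replicates reach it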;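 further: signal also drops with host cell toxicity which is not excluded here; higher percent means less beta-gal luminescence so fewer parasites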
#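 Assay system: NIH/3T3 fibroblasts plus reporter T. cruzi. Amount: NIH/3T3 cells, 5,000 per well. Buffer or medium: DMEM, 2% fetal bovine serum. Doses: compound pinned at 50 nL/well, DMSO. Schedule: ≥90 h infection period, 3 h prior cell attachment. Signal: luminescent β-galactosidase signal after 60 min lysis. Read-out: parasite load inhibition, %.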
# CSC inhib: cancer stem cell viability inhibitors, primary screen, luminescence. cancer stem cell-like cells viability. inhibition, % at 7.5 µM. 300,000 tested, 1.1% active; in the data active means inhibition above about 75%; inconclusive means no clear call, values can overlap the other calls; tested in HMLE shEcad cells
# Beta cell apopt: inhibitors of cytokine-induced beta cell apoptosis, primary screen, luminescence | INS-1E cytokine-induced death, ATP luminescence, 48 h; percent of positive-control rescue, neutral wells zero | protection from apoptosis, % (no concentration beside the values) | 300,000 tested, 0.8% active | AID 435005, 2010;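 active means Every replicate reaches about 75%, or at least half do and their mean reaches it too, limit read from the data; inconclusive means At least half of replicates reach the limit but their mean does not; inactive means Under half of replicates reach the limit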;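 further: higher means more ATP so stronger rescue from cytokine killing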
# H9c2 TAG inh: inhibitors of triacylglycerol accumulation, primary screen, cell-based, uHTS, fluorescence, H9c2 | H9c2 cells, Nile Red lipid (TAG) fluorescence; cells loaded with 200 µM oleic acid | 230,000 tested, 0.66% active | inhibition, % at 12.5 µM;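 active means pattern-corrected inhibition of lipid staining of at least 50% with the nuclear-stain viability signal not falling by more than 50%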
# A1 inh: caspase 3/7 activation in MEF A1-2A-BIM cells, primary screen, A1 inhibitor project, cell-based, luminescence, HTS | Caspase-Glo 3/7 luminescence, 3 h; percent of clofoctol response, vehicle zero | 330,000 tested, 0.066% active | caspase activation, % (test concentration not listed) | AID 2462, 2010;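 active means over half of replicate activation scores above 10%, or exactly half above 10 with the replicate mean above 10; inconclusive means replicate mean below 10 yet half the replicates above 10; inactive means over half of replicates below 10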
# Calb FLC: C. albicans growth inhibition with fluconazole, primary screen, CaCi-2 strain, Alamar Blue fluorescence; C. albicans CaCi-2 + fluconazole, 48 h; growth inhibition, % (test concentration not listed); 300,000 tested, 0.57% active;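 active means growth inhibition above about 58% in most replicates, limit read from the data, passing the limit was not always enough; inconclusive means exactly half the replicates above a set limit; inactive means most replicates below a set limit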;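 further: all wells also contain fluconazole at 8 µg/ml as a sub-toxic cotreatment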
# Hits are given with their value; i = inactive; ? = inconclusive; nt = no result given.
SMILES,T cruzi inh,CSC inhib,Beta cell apopt,H9c2 TAG inh,A1 inh,Calb FLC
COc1ccc(NC(=O)c2ccc(NC(=O)c3cccnc3)cc2)cc1,nt,nt,nt,i,nt,nt
Cc1ccc(S(=O)(=O)CC2CSc3nc(N)cc(=O)n32)cc1 (stereo unspecified),i,i,i,nt,i,i
CC(C)c1ccccc1-n1c(SCC(=O)N2CCc3ccccc3C2)nc2ccccc2c1=O,i,i,121,nt,i,i
O=C(Nc1ccc([N+](=O)[O-])cc1)c1nc[nH]c1C(=O)NC1CCCCC1,i,i,i,nt,47.4,i
Cc1ccc(N=Nc2c(O)ccc3n[nH]nc23)cc1,i,i,99,nt,i,i
Cc1cc(/C=N/n2cnnc2)c(C)n1-c1ccc2c(c1)OCO2,i,i,nt,nt,i,i
CCNC(=O)NC(=O)c1csc([N+](=O)[O-])c1,59,i,i,i,i,i
CCNC(=O)N1C[C@H]2CON(C)[C@H]2C[C@H]1c1ccccc1Br,nt,nt,nt,i,nt,nt
O=C(O)C(c1ccccc1)N1C(=O)/C(=C/c2cccs2)SC1=S (stereo unspecified),i,i,i,i,i,i
COc1cc(C(CC(=O)Nc2ccc(Cl)cn2)N2Cc3ccccc3C2=O)cc(OC)c1OC (stereo unspecified),i,i,i,nt,i,i
Cc1cc(Cl)ccc1NC(=O)COC(=O)CCNS(=O)(=O)c1ccccc1,nt,i,i,i,i,nt
COc1ccccc1CNC(=O)CN1C(=O)NC(Cc2ccccc2)(c2ccccc2)C1=O (stereo unspecified),nt,i,i,i,i,nt
O=c1[nH]c(-c2ccccn2)nc2sc(-c3ccccc3)cc12,55,nt,nt,i,nt,i
COc1ccc(-c2cc(N)n(S(=O)(=O)c3c(F)c(F)c(F)c(F)c3F)n2)cc1OC,i,i,92.9,nt,i,76.1
CCOc1cc(CNCCc2ccc(S(N)(=O)=O)cc2)cc(Cl)c1OCc1ccccc1,58,i,i,nt,i,i
CN1CCN(S(=O)(=O)c2cccc(C(=O)Nc3cc(C(F)(F)F)ccc3N3CCCCC3)c2)CC1,i,87,i,i,i,i
CN(c1ccccc1)S(=O)(=O)c1ccc(NC(=O)c2nc(S(C)(=O)=O)ncc2Cl)cc1,i,i,98.8,nt,i,i
COc1ccc(CCNC(=O)c2cc3c(=O)n4cccc(C)c4nc3n(Cc3ccco3)c2=N)cc1OC,i,i,105.0,nt,i,i
O=C(CCc1nnc(Cc2ccc(-c3ccccc3)cc2)o1)NCCc1cccnc1,i,i,i,i,i,i
CCOCCCNc1ncnc2c1[nH]c1ccccc12,i,i,78,i,i,nt
Cc1ccccc1N1CCN(CCN2C(=O)CC(=C3c4ccccc4-c4ccccc43)C2=O)CC1,i,i,i,nt,i,90
CCCC(=O)NC(c1ccc(N(C)C)cc1)c1ccc2cccnc2c1O (stereo unspecified),59,152,96,i,i,92
Cc1cc(C)c(OCCCCN2CCNCC2)c(C)c1,i,82,i,nt,i,i
CCCCN(C)C(=O)CCCCn1c(=O)[nH]c2cc(OCC)c(OCC)cc2c1=O,i,i,i,51,i,?
O=[N+]([O-])c1ccc(N2N=C(c3ccccc3)CC2c2ccccc2O)cc1 (stereo unspecified),62.8,102.5,i,nt,i,i
SMILES,T cruzi inh,CSC inhib,Beta cell apopt,H9c2 TAG inh,A1 inh,Calb FLC
Cc1ccc2oc(C(=O)NCc3ccc4c(c3)OCO4)c(C)c2c1,i,i,i,i,i,i
CCc1ccc(NC(=O)Cn2cc([N+](=O)[O-])nc2C)cc1,i,i,i,i,i,i
Clc1ccc(SCc2csc(N3CCOCC3)n2)cc1,i,i,i,i,i,i
Cc1ccc(CN2CCN(Cc3cccc(-n4cccn4)c3)CC2CCO)cc1 (stereo unspecified),i,i,i,i,i,i
Cc1ccc(S(=O)(=O)c2nc(NCc3ccc4c(c3)OCO4)sc2Cl)cc1,61,i,i,nt,i,i
COc1ccccc1N(CC(=O)Nc1ccccc1C(F)(F)F)S(=O)(=O)c1cccs1,nt,i,i,i,i,nt
CC1(C(=O)NS(=O)(=O)C2CC2)CCN(C(=O)c2ccc3c(c2)OCO3)C1 (stereo unspecified),nt,nt,nt,i,nt,nt
CC(C)(C)c1ccc(C2=CC(c3ccccc3F)n3ncnc3N2)cc1 (stereo unspecified),i,i,i,i,i,i
COc1ccc(OC)c(C2=CC(=O)C[C@H](c3ccc4c(c3)OCO4)C2)c1,nt,i,i,i,i,nt
COc1ccc(C2CC(c3cccs3)=NN2C(=O)CSc2nc3ccccc3s2)cc1 (stereo unspecified),i,i,i,nt,i,i
COc1ccccc1NS(=O)(=O)c1cccc(NC(=O)c2[nH]c(C)c(C(C)=O)c2C)c1,i,i,76,i,i,i
CC1CCc2c(sc3nc(C4CC4)nc(N4CCN(C(=O)c5ccco5)CC4)c23)C1 (stereo unspecified),i,i,98,i,i,i
COc1cc2ccccc2cc1C(=O)Nc1sc2c(c1C(N)=O)CCN(C(C)C)C2,i,95,112,54,i,i
CCc1nnc(NC(=O)CSc2nnc(CNc3cccc(C)c3)n2-c2ccccc2)s1,i,i,i,i,i,116.4
COc1ccc(C[C@H]2CN3C(=NC[C@@H]3Cc3ccccc3)N2CCNC(=O)CCC2CCCCC2)cc1,i,128,101,i,i,i
O=C1CCc2cc(S(=O)(=O)Nc3ccccc3)ccc2N1,nt,i,i,i,i,nt
O=C(CCl)Nc1ccc(-c2ccccc2)cc1,61,i,i,56,i,92
O=C(CCCCn1c(=O)c2ccccc2n(Cc2ccccc2)c1=O)NC1CCN(Cc2ccccc2)CC1,59,i,i,i,i,i
Cc1cccc(Cc2nnc(CCC(=O)N3CCCCC3c3nccs3)o2)c1 (stereo unspecified),i,i,i,i,i,100
O=C(C1=C[C@H](c2ccc(C(F)(F)F)cc2)C[C@H](OCc2ccc(CO)cc2)O1)N1CCN(Cc2ccc3c(c2)OCO3)CC1,65,80,i,i,i,i
O=c1cc(CSc2ccc(Cl)cc2)nc(-c2ccccc2)[nH]1,i,i,i,nt,i,i
Cc1c(C(=O)NCc2ccc3c(c2)OCO3)oc2ccc(S(=O)(=O)N3CCCCCC3)cc12,55,i,nt,i,i,i
COc1ccc(-c2nc(CN3CCN(Cc4cccc(Cl)c4)CC3)c(C)o2)cc1,56.0,i,i,i,i,i
CCN(CC)S(=O)(=O)c1cccc(-c2nnc(SCCCC(=O)c3ccc(F)cc3)o2)c1,60,i,i,i,i,i
NS(=O)(=O)c1ccc(Cl)cc1[N+](=O)[O-],i,i,i,nt,i,i
CN(CC(=O)Nc1ccccc1Oc1ccccc1)Cc1ccccc1F,i,91,i,nt,i,i
O=C(CCc1nc(-c2ccccc2Cl)no1)NC1CCCCC1,i,nt,i,nt,i,i
CCOC(=O)c1[nH]c2c(c1C)C(=O)CC(c1ccco1)C2 (stereo unspecified),i,i,i,i,i,i
